HNF4A DNA FP: change in binding of human HNF4 alpha to DNA | HNF4a-FITC DNA binding, fluorescence polarization, 1 h | 0.3% of 360,000 active | activity change, % at 10 µM; in the data active means activity change above about 30%, passing the limit was not always enough
Rpn11 inh: blocks the human proteasome subunit Rpn11; O00487; human 26S proteasome, Ub4-pepOG fluorescence polarization; 20S core pre-blocked with epoxomicin; inhibition, % at 20 µM; 0.59% of 360,000 active; AID 588493;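 active means inhibition at 20 µM, scaled to each plate's controls, above about 33%, limit read from the data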
CSN deneddyl inh: CSN deneddylation inhibition; Purified CSN, SCF-Nedd8-OG deneddylation, fluorescence polarization; 0.38% of 360,000 active; Q92905; inhibition, % at 12.5 µM;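 active means pattern-corrected inhibition above about 35%, with an unprinted fluorescence ratio check between 0.5 and 1.5, limit read from the data, passing the limit was not always enough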;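 further: 0% = enzyme with substrate and 100% = substrate without enzyme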
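Schedule: reaction 90 min, room temperature / Assay system: HEK293T-derived human Csn5 enzyme / Input: Csn5 at 0.24 nM final / Measure: inhibition of Csn5 cleavage, % / Control set: substrate-only high control, full reaction low control / Technique: fluorescence polarization of the substrate / Buffer or medium: Tris/NaCl/DTT buffer, pH 7.5 / Reagent: SCFSkp2-Nedd8OG substrate at 10 nM final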
TPT1 inh: C. albicans TPT1 enzyme inhibition. recombinant caTPT1, FP RNA substrate dephosphorylation. inhibition, % at 5 µM. 0.81% of 300,000 active. AID 1962;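 active means inhibition above the mean of all tested compounds plus 3 SD, set per screening campaign, cut at about 24% in these data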;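 further: plate controls were DMSO alone for no effect and ferristatin control at 100 nM for full effect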
Rpn11 confirm: Rpn11 inhibition confirmation, single concentration. shares compounds with Rpn11 inh. inhibition, % at 20 µM. purified human 26S proteasome, Ub4-pepOG fluorescence polarization; proteasome pretreated with epoxomicin. AID 602318. 29% of 1,900 active
MMP-2 inh: counter-screen for RPN11 inhibitors: inhibition of human MMP-2; AID 602330; inhibition, % at 20 µM; shares compounds with Rpn11 inh; 4% of 1,900 active; recombinant MMP-2, FRET peptide cleavage fluorescence;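 further: human MMP-2 activated beforehand with APMA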
Target sequence (P08253 whole entry, looked up): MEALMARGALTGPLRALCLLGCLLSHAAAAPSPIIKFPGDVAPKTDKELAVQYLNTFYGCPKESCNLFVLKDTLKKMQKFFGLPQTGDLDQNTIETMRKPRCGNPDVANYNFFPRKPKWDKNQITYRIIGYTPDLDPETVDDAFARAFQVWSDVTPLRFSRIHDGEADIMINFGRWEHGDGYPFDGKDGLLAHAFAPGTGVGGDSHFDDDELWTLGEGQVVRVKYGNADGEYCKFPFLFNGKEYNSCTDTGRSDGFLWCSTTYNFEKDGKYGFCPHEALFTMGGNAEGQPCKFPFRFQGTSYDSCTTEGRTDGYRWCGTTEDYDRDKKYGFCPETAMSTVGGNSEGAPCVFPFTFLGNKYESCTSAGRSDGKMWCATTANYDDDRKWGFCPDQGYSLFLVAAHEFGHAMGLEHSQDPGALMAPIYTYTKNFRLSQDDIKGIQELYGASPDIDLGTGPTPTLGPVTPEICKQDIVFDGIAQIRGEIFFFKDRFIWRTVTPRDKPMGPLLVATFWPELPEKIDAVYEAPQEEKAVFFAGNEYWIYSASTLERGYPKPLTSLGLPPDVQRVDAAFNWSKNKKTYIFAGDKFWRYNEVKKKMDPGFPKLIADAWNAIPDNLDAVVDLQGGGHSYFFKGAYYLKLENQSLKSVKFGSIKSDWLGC
Thrombin inh: thrombin (bovine) inhibition counter-screen; shares compounds with Rpn11 inh; bovine thrombin cleavage of Ub4-pepOG, fluorescence polarization; inhibition, % at 20 µM; 13% of 1,900 active;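 active means mean inhibition at least 40% at 20 µM, or signal 3 deviations below plate average, so some actives read negative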;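 further: plate controls were thrombin with DMSO for no effect and buffer wells lacking thrombin for full effect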
* = called active by the depositor; nt = no result shown; + = active, no number. Most compounds without a hit are left out; they make up all but 1.5% or so of the library. Unless noted, no stated cut-off is given here; in the data, active means inhibition above about 40%; inactive means the rest.

SMILES | HNF4A DNA FP | Rpn11 inh | CSN deneddyl inh | TPT1 inh | Rpn11 confirm | MMP-2 inh | Thrombin inh
Cc1cc2oc3ccc(NCCCN4CCOCC4)cc3c(=O)c2cc1C | -1 | 3 | 0 | -2 | nt | nt | nt
COc1cc2sc3ccc(C#Cc4ccccn4)cc3c(=O)c2cc1OC | 175 | 56* | 54* | 3 | -15 | -38 | -3
O=C(/C=C/c1ccc(O)cc1)c1ccccc1 | 0 | 7 | 6 | 4 | nt | nt | nt
CC1(c2cccc(Br)c2)NC(=O)NC1=O (centres undefined) | 2 | 5 | 1 | -2 | nt | nt | nt
Cc1ccsc1/C=C/c1ccc2ccccc2n1 | 23 | 48* | 12 | 20 | 53* | -21 | 21
CCOC(=O)CCC(=O)Nc1ccc([N+](=O)[O-])cc1C | 30* | 138* | -8 | 5 | -8 | -31 | -10
CCN1CC(O)=C(c2nc3ccccc3s2)C1=N | 22 | 99* | -2 | -6 | 4 | -41 | -5
Nc1cc2nc[nH]c2cc1N | 6 | 45* | -2 | nt | -19 | 3 | -29
O=C(COC(=O)c1cc(Cl)ccc1O)NNC(=O)c1ccccc1F | 1 | -5 | 4 | nt | nt | nt | nt
CS(=O)(=O)N1CCN(c2ccc([N+](=O)[O-])c(NCc3ccc(Cl)cc3)c2)CC1 | 33 | 45* | 76* | -3 | 20 | -34 | 9
COc1cccc2sc3cc(C#Cc4ccccn4)ccc3c(=O)c12 | -4 | 13 | 1 | nt | nt | nt | nt
O=S(=O)(c1ccc(Cl)cc1)N1CCc2ccccc21 | 93* | 42* | 54* | 0 | 147* | -45 | 132*
CCOC(=O)C1=C(C)NC(C)=C(C(=O)OCC)C1C(=O)OCC(=O)NCc1ccccc1OC | 3 | 3 | -3 | nt | nt | nt | nt
Cc1ccc(S(=O)(=O)c2c(N)n(NC(=O)c3ccco3)c3nc4ccccc4nc23)cc1 | 29 | 39* | 8 | 4 | 5 | -45 | -3
Cc1ccc2nc(NC(=O)c3ccc(S(=O)(=O)N4CCCc5ccccc54)cc3)sc2c1 | -2 | 41* | -4 | -6 | -15 | -34 | -14
Cc1c(C(=O)N2CCCCC2)c(S(=O)(=O)Nc2ccc(F)cc2F)c(C)n1C | 2 | -3 | -5 | -4 | nt | nt | nt
COc1ccc(-n2c(C)cc(/C=C3\SC(=O)NC3=O)c2C)cc1 | -2 | 6 | 1 | -2 | nt | nt | nt
N=c1oc2cc(O)ccc2cc1C(=O)Nc1ccc(Br)cc1 | 26 | 16 | 8 | 8 | nt | nt | nt
COc1cc(/C(O)=C(\C#N)c2nc3ccccc3[nH]2)cc(OC)c1OC | 10 | 13 | 7 | nt | nt | nt | nt
NS(=O)(=O)c1ccc(N2CCOCC2)c(C(=O)NCCCSc2ccccc2)c1 | 0 | -42 | -4 | nt | nt | nt | nt
COc1ccc(O)c(C(=O)c2cnn(C(=O)c3ccc(C)cc3)c2)c1 | 23 | 96* | 12 | nt | -3 | -34 | -11
O=C(COC(=O)CCNS(=O)(=O)c1ccc(Cl)cc1)Nc1ccccc1OC(F)F | 40* | 89* | -2 | nt | -21 | -38 | -24
CCC(C)c1ccc(S(=O)(=O)N2CCN(CC(O)COCC3CCCO3)CC2)cc1 (centres undefined) | -2 | 4 | 1 | nt | nt | nt | nt
O=C(NCCN1CCCCCC1)c1ccc(CS(=O)(=O)c2ccc(Br)cc2)o1 | 7 | 53* | 5 | -1 | 32 | 14 | 13
Cc1cccc(C)c1-n1cccc1/C=C1/C(=N)N2C(=NC1=O)SN=C2S(C)(=O)=O | -2 | 16 | 5 | 1 | nt | nt | nt
SMILES | HNF4A DNA FP | Rpn11 inh | CSN deneddyl inh | TPT1 inh | Rpn11 confirm | MMP-2 inh | Thrombin inh
CCN1/C(=C/C=C/C=C/c2sc3ccccc3[n+]2CC)Sc2ccccc21 | nt | nt | nt | 5 | nt | nt | nt
CCOc1nc2cnccc2n(CC(=O)Nc2cccc(C)c2C)c1=O | 3 | 0 | -4 | 0 | nt | nt | nt
c1ccc(Nc2c(-c3ccco3)nc3ccccn23)cc1 | 2 | -6 | -3 | -1 | nt | nt | nt
O=C(CC(=O)c1cccs1)c1ccncc1 | 1 | 1 | 2 | nt | nt | nt | nt
COc1ccc(N2C(=O)CCC(C(=O)Nc3cccc(C)n3)C2c2ccc(OC)c(OC)c2)cc1 (centres undefined) | -4 | + | 7 | -3 | -11 | -36 | -8
CC1=NN(c2ccccc2)C(c2ccco2)C1 (centres undefined) | 4 | 0 | -2 | nt | nt | nt | nt
CC(=O)OCC1OC(n2c(-c3ccc(Cl)cc3)ccc(C#N)c2=S)C(OC(C)=O)C(OC(C)=O)C1OC(C)=O (centres undefined) | 21 | 44* | 12 | nt | 17 | -38 | 8
COCCN(C(=O)COC(=O)C1CC1C)c1c(N)n(Cc2ccccc2)c(=O)[nH]c1=O (centres undefined) | 5 | -3 | 0 | 2 | nt | nt | nt
O=S(=O)(c1ccc(Br)s1)N1CCN(c2ccccc2)CC1 | 32* | 52* | -3 | 3 | 22 | -1 | 21
O=[N+]([O-])c1cccc(C=NNc2ccccc2)c1 | -3 | -3 | -1 | nt | nt | nt | nt
COc1ccc(/C=C2/SC(=S)N(CCCC(=O)Nc3ccc(O)cc3)C2=O)cc1OC | 18 | 45* | 5 | 19 | 61* | -10 | 42*
Cc1ccc(NC(=O)c2noc3c2CCCCC3)cc1 | -2 | 4 | 0 | 2 | nt | nt | nt
CC(=O)c1cccc(NC(=S)NC2CCCCCCC2)c1 | 5 | 6 | 3 | nt | nt | nt | nt
NS(=O)(=O)c1ccc(CCNC(=O)Cn2c(=O)c3cccn3c3cccnc32)cc1 | 3 | 8 | 0 | 2 | nt | nt | nt
CCOC(=O)c1sc2nc(CN3CCN(c4cccc(C(F)(F)F)c4)CC3)[nH]c(=O)c2c1C | 20 | 49* | 15 | 6 | 29 | -13 | 5
O=C1CCCCC(=O)[C@H](O)C[C@H](COCc2ccccc2)O1 | 1 | nt | -4 | nt | nt | nt | nt
Cc1ccc(N=Cc2c(O)c3ccccc3n(C)c2=O)cc1 | -3 | -5 | -3 | nt | nt | nt | nt
CCOc1ccc2nc(N3C(=O)/C(=C/c4ccc(Cl)cc4)NC3=S)sc2c1 | -44 | 47* | 2 | nt | 31 | -6 | 0
CC(=O)c1ccc(N2C(=O)CC(N3CCN(S(=O)(=O)c4cc(C)ccc4C)CC3)C2=O)cc1 (centres undefined) | -5 | 3 | 0 | nt | nt | nt | nt
O=C(CSc1ncnc2sc3c(c12)CCCCC3)NCc1ccco1 | 0 | 6 | 6 | -1 | nt | nt | nt
Cc1ccc(NC(=S)Nc2cccc(-c3n[nH]c(=S)o3)c2)cc1 | -6 | 4 | 1 | 1 | nt | nt | nt
CCC(C(=O)O)n1nnc(-c2ccc(OCc3ccccc3)c(OC)c2)n1 (centres undefined) | nt | nt | nt | 1 | nt | nt | nt

From PubChem BioAssay
